Assay results published in the RNAGym collection of RNA variant scans (doi:10.1002/anie.201605470).

B1: Osa-1-4 twister ribozyme (parent)
chain: CCGCCUAACACUGCCAAUGCCGGUCCCAAGCCCGGAUAAAAGUGGAGGGGGCGG

Variants of: B1
Test: self-cleavage, relative activity (ratio to wild type); higher = more cleavage; co-transcriptional
In short: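 A DNA template for a 54-nucleotide Oryza sativa twister ribozyme was synthesised with 97 % wild-type base and 1 % of each other base at the 48 positions downstream of the cleavage site. It was transcribed in vitro for 2 h at 37 °C, allowing co-transcriptional self-cleavage, then reverse-transcribed with a template-switching oligonucleotide, PCR-amplified and deep-sequenced. Cleavage status was scored from reads with or without upstream sequence. Relative activity is fraction cleaved normalised to wild type.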

self-cleavage, 0.03:
A7U C32A
A7U C33A
A7U C33G
A7U G19C
A7U G23C
A7U G23U
A7U G42U
A7U G48C
A7U G49C
A7U G49U
A7U G51C
A7U G53C

self-cleavage, 0.07:
A7U G22C
A7U G34U
A7U G35A
A7U G35C
A7U G50A
A7U G50U
A7U G51A
A7U G54A
A7U U37A
A7U U43C
A7U U43G
A8C

self-cleavage, 0.05:
A7U C31U
A7U G42C
A7U G45A
A7U G47A
A7U G51U
A7U G53U
A8C C9G

self-cleavage, 0.12:
A7U C52A
A7U C52G

self-cleavage, 0.04:
A7U C32G
A7U C32U
A7U G13A
A7U G45C
A7U G47C
A7U G47U
A7U G49A
A7U U24C

self-cleavage, 0.08:
A7U C33U
A7U G34A
A7U G53A
A7U U18C
A7U U37C
A7U U43A

self-cleavage, 0.01:
A7U G48U
A8C C9U

self-cleavage, 0.1:
A7U C52U
A7U G19U
A7U G34C
A7U U12C
A7U U37G
A8C C9A
A8C C11A

self-cleavage, 0.02:
A7U G13C
A7U G30C
A7U G30U
A7U G45U
A7U G48A
A7U U24G

self-cleavage, 0.06:
A7U C31G
A7U G13U
A7U G19A
A7U G22U
A7U G23A
A7U G30A
A7U G35U
A7U G44A
A7U G44C
A7U G50C
A7U G54C
A7U U12G
A7U U24A
A8C C11G

self-cleavage, 0.09:
A7U G22A
A7U G42A
A7U G44U
A7U U12A
A8C C11U

self-cleavage, 0.11:
A7U G54U
A7U U18A
A7U U18G
